Assay results as given in ChEMBL document CHEMBL4387724, “2-Pyridineformamide N(4)-ring incorporated thiosemicarbazones inhibit MCF-7 cells by inhibiting JNK pathway” (Bioorg Med Chem Lett, 2019).

What was measured:
HeLa [1] = assay: Cytotoxicity against human HeLa cells assessed as reduction in cell growth at 10 uM incubated for 72 hrs by MTT assay relative to control; assay type: functional; settings: read-out: GI
How it was run: (§1)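 Cells grown in DMEM with 10% FBS and penicillin-streptomycin at 37 °C, 5% CO2, seeded at 3000 cells/well and attached overnight. Screening series given at 1, 3, 10, 100 μM; follow-up agent at 100 nM–3 μM; both 72 h, with 0.1% DMSO vehicle. MTT (5 mg/mL stock) added for 3 h at 37 °C, formazan dissolved in DMSO, absorbance read at 570 nm. Viability expressed as % of DMSO-treated wells from replicates.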

HeLa [2] = assay: Cytotoxicity against human HeLa cells assessed as reduction in cell growth incubated for 72 hrs by MTT assay; assay type: functional, cell-based; how it was run: as §1
MCF7 [3] = assay: Cytotoxicity against human MCF7 cells assessed as reduction in cell growth at 3 uM incubated for 72 hrs by MTT assay relative to control; assay type: functional; settings: MCF7, 72 h, read-out: GI; how it was run: as §1
MCF7 [4] = assay: Cytotoxicity against human MCF7 cells assessed as reduction in cell growth at 10 uM incubated for 72 hrs by MTT assay relative to control; assay type: functional; settings: MCF7, 72 h, read-out: GI; how it was run: as §1
A-375 [5] = assay: Cytotoxicity against human A375 cells assessed as reduction in cell growth at 100 uM incubated for 72 hrs by MTT assay relative to control; assay type: functional; settings: A-375, 72 h, read-out: GI; how it was run: as §1
A-431 [6] = assay: Cytotoxicity against human A431 cells assessed as reduction in cell growth at 3 uM incubated for 72 hrs by MTT assay relative to control; assay type: functional; settings: A-431, 72 h, read-out: GI; how it was run: as §1
HeLa [7] = assay: Cytotoxicity against human HeLa cells assessed as reduction in cell growth at 3 uM incubated for 72 hrs by MTT assay relative to control; assay type: functional; settings: read-out: GI; how it was run: as §1
MCF7 [8] = assay: Cytotoxicity against human MCF7 cells assessed as reduction in cell growth at 100 uM incubated for 72 hrs by MTT assay relative to control; assay type: functional; settings: MCF7, 72 h, read-out: GI; how it was run: as §1
A-431 [9] = assay: Cytotoxicity against human A431 cells assessed as reduction in cell growth at 30 uM incubated for 72 hrs by MTT assay relative to control; assay type: functional; settings: A-431, 72 h, read-out: GI
A-375 [10] = assay: Cytotoxicity against human A375 cells assessed as reduction in cell growth at 30 uM incubated for 72 hrs by MTT assay relative to control; assay type: functional; settings: A-375, 72 h, read-out: GI
A-375 [11] = assay: Cytotoxicity against human A375 cells assessed as reduction in cell growth at 3 uM incubated for 72 hrs by MTT assay relative to control; assay type: functional; settings: A-375, 72 h, read-out: GI; how it was run: as §1
MCF7 [12] = assay: Cytotoxicity against human MCF7 cells assessed as reduction in cell growth at 30 uM incubated for 72 hrs by MTT assay relative to control; assay type: functional; settings: MCF7, 72 h, read-out: GI
A-431 [13] = assay: Cytotoxicity against human A431 cells assessed as reduction in cell growth at 10 uM incubated for 72 hrs by MTT assay relative to control; assay type: functional; settings: A-431, 72 h, read-out: GI; how it was run: as §1
A-375 [14] = assay: Cytotoxicity against human A375 cells assessed as reduction in cell growth at 10 uM incubated for 72 hrs by MTT assay relative to control; assay type: functional; settings: A-375, 72 h, read-out: GI; how it was run: as §1
A-431 [15] = assay: Cytotoxicity against human A431 cells assessed as reduction in cell growth at 1 uM incubated for 72 hrs by MTT assay relative to control; assay type: functional; settings: A-431, 72 h, read-out: GI; how it was run: as §1
MCF7 [16] = assay: Cytotoxicity against human MCF7 cells assessed as reduction in cell growth incubated for 72 hrs by MTT assay; assay type: functional, cell-based; settings: MCF7, 72 h; how it was run: as §1
HeLa [17] = assay: Cytotoxicity against human HeLa cells assessed as reduction in cell growth at 30 uM incubated for 72 hrs by MTT assay relative to control; assay type: functional; settings: read-out: GI
MCF7 [18] = assay: Cytotoxicity against human MCF7 cells assessed as reduction in cell growth at 1 uM incubated for 72 hrs by MTT assay relative to control; assay type: functional; settings: MCF7, 72 h, read-out: GI; how it was run: as §1
HeLa [19] = assay: Cytotoxicity against human HeLa cells assessed as reduction in cell growth at 1 uM incubated for 72 hrs by MTT assay relative to control; assay type: functional; settings: read-out: GI; how it was run: as §1
HeLa [20] = assay: Cytotoxicity against human HeLa cells assessed as reduction in cell growth at 100 uM incubated for 72 hrs by MTT assay relative to control; assay type: functional; settings: read-out: GI; how it was run: as §1
A-375 [21] = assay: Cytotoxicity against human A375 cells assessed as reduction in cell growth incubated for 72 hrs by MTT assay; assay type: functional, cell-based; settings: A-375, 72 h; how it was run: as §1
A-375 [22] = assay: Cytotoxicity against human A375 cells assessed as reduction in cell growth at 1 uM incubated for 72 hrs by MTT assay relative to control; assay type: functional; settings: A-375, 72 h, read-out: GI; how it was run: as §1
A-431 [23] = assay: Cytotoxicity against human A431 cells assessed as reduction in cell growth at 100 uM incubated for 72 hrs by MTT assay relative to control; assay type: functional; settings: A-431, 72 h, read-out: GI; how it was run: as §1
A-431 [24] = assay: Cytotoxicity against human A431 cells assessed as reduction in cell growth incubated for 72 hrs by MTT assay; assay type: functional, cell-based; settings: A-431, 72 h; how it was run: as §1

SMILES | inhibition of growth at 10 µM (HeLa [1]) [%] | IC50 (HeLa [2]) [µM] | inhibition of growth at 3 µM (MCF7 [3]) [%] | inhibition of growth at 10 µM (MCF7 [4]) [%] | inhibition of growth at 100 µM (A-375 [5]) [%] | inhibition of growth at 3 µM (A-431 [6]) [%] | inhibition of growth at 3 µM (HeLa [7]) [%] | inhibition of growth at 100 µM (MCF7 [8]) [%] | inhibition of growth at 30 µM (A-431 [9]) [%] | inhibition of growth at 30 µM (A-375 [10]) [%] | inhibition of growth at 3 µM (A-375 [11]) [%] | inhibition of growth at 30 µM (MCF7 [12]) [%] | inhibition of growth at 10 µM (A-431 [13]) [%] | inhibition of growth at 10 µM (A-375 [14]) [%] | inhibition of growth at 1 µM (A-431 [15]) [%] | IC50 (MCF7 [16]) [µM] | inhibition of growth at 30 µM (HeLa [17]) [%] | inhibition of growth at 1 µM (MCF7 [18]) [%] | inhibition of growth at 1 µM (HeLa [19]) [%] | inhibition of growth at 100 µM (HeLa [20]) [%] | further results
N/C(=N\NC(=S)N1CCSCC1)c1ccc(F)cn1 | 70.5 | 1.7 | 35.4 | 38.1 | 83.2 | 61.2 | 62.9 | 65.7 | 84.6 | 78.7 | 62.2 | 58.8 | 61.8 | 70.9 | 48.7 | 21.4 | 81.7 | 30.6 | 19.6 | 88.1 | IC50 (A-375 [21]): 900 nM; inhibition of growth at 1 µM (A-375 [22]): 55.1%; inhibition of growth at 100 µM (A-431 [23]): 86.6%; IC50 (A-431 [24]): 1.2 µM
Cc1cccc(/C(N)=N/NC(=S)N2CCSCC2)n1 | 67.6 | 1.8 | 20.6 | 22.5 | 77.4 | 51.7 | 54.6 | 46.8 | 64.5 | 73.1 | 60.1 | 38.6 | 53.2 | 62.6 | 42.8 | > 100 | 85.3 | 7.3 | 46.5 | 81.6 | IC50 (A-375 [21]): 1400 nM; inhibition of growth at 1 µM (A-375 [22]): 47.2%; inhibition of growth at 100 µM (A-431 [23]): 80.7%; IC50 (A-431 [24]): 2.6 µM
N/C(=N\NC(=S)N1CCCCCC1)c1ccccn1 | 67.4 | 6 | 56 | 62.2 | 89 | 50.3 | 36.6 | 84 | 72.3 | 90 | 78.6 | 76.5 | 67 | 86.5 | 18.8 | 2.6 | 82.9 | 25.3 | 21.3 | 88.7 | IC50 (A-375 [21]): 740 nM; inhibition of growth at 1 µM (A-375 [22]): 67%; inhibition of growth at 100 µM (A-431 [23]): 77.5%; IC50 (A-431 [24]): 3 µM
N/C(=N\NC(=S)N1CCSCC1)c1ccccn1 | 54.5 | 7.8 | 29 | 54.3 | 87.8 | 37.2 | 39.7 | 72.4 | 81.3 | 86 | 80 | 72.6 | 61.4 | 83.9 | 31.7 | 8.8 | 80.6 | 16.3 | 25.1 | 88.7 | IC50 (A-375 [21]): 760 nM; inhibition of growth at 1 µM (A-375 [22]): 34%; inhibition of growth at 100 µM (A-431 [23]): 80.8%; IC50 (A-431 [24]): 6.7 µM
N/C(=N\NC(=S)N1CCN(c2ccccn2)CC1)c1ccccn1 | 56.1 | 8.6 | 37.2 | 46.4 | 86.8 | 45.8 | 24.4 | 68.3 | 74.9 | 81 | 73.7 | 65.3 | 69 | 74.4 | 11.6 | 13.7 | 78.9 | 36 | 16.7 | 85.6 | IC50 (A-375 [21]): 700 nM; inhibition of growth at 1 µM (A-375 [22]): 70%; inhibition of growth at 100 µM (A-431 [23]): 91.9%; IC50 (A-431 [24]): 4.3 µM
N/C(=N\NC(=S)N1CCOCC1)c1ccc(F)cn1 | 81.9 | 1.7 | 33.9 | 39.5 | 86.2 | 47 | 59.7 | 61.5 | 82.3 | 85.9 | 66.4 | 56.7 | 66.9 | 70.3 | 31.8 | 22.1 | 84.5 | 12.4 | 21.4 | 81.2 | IC50 (A-375 [21]): 1500 nM; inhibition of growth at 1 µM (A-375 [22]): 44.5%; inhibition of growth at 100 µM (A-431 [23]): 85.6%; IC50 (A-431 [24]): 4 µM
